Our source for the IC50 and IC50 ratio values is ChEMBL document CHEMBL1127831, “Synthesis and structure-activity relationships of new antitumor taxoids. Effects of cyclohexyl substitution at the C-3' and/or C-2 of taxotere (docetaxel)” (J Med Chem, 1994).

Assay [1] relates to P388. Description: In vitro cytotoxicity against murine P388 doxorubicin resistant leukemia cell line. As to conditions: Mus musculus. It is filed as functional, cell-based. In outline:
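P388/Dox cells grown in RPMI 1640 with 10% foetal calf serum, 2-mercaptoethanol, L-glutamine and antibiotics, with doxorubicin 1 μg/mL kept in the medium. Seeded at 1×10^5 cells/mL and exposed 96 h to a range of taxoid concentrations, quadruplicate points. Neutral red 0.02% added for 16 h, cells lysed in 1% SDS, OD read at 540 and 346 nm. IC50 = 50% growth inhibition, from three separate experiments.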

Assay [2] in a line: Ratio of inhibition of the rate of microtubule disassembly by the compound to that of paclitaxel. It is filed as functional. In a few lines:
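Porcine brain tubulin, MAP-depleted on phosphocellulose, used at 9 μM in MES pH 6.8 buffer with glycerol, 6 mM MgCl2 and 1 mM GTP. Taxoid in ethanol (0.1–5 μM) was added, tubulin polymerized 30 min at 37 °C, then cooled to 6 °C. Depolymerization rate was taken from the turbidity (350 nm) decline slope. The IC50 for 50% rate decrease was divided by the paclitaxel IC50.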

Assay [3] relates to P388. Description: In vitro cytotoxicity against murine P388 leukemia cell line. It counts as functional, cell-based. As to conditions: Mus musculus. In a few lines: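 P388 cells kept in RPMI 1640 with 10% foetal calf serum, 10 μM 2-mercaptoethanol, 2 mM L-glutamine and penicillin/streptomycin. Seeded at 1×10^5 cells/mL and grown 96 h with various taxoid concentrations, each in quadruplicate. Viability read by 16 h neutral red (0.02%) uptake, SDS lysis and OD at 540 and 346 nm. IC50 for 50% growth inhibition taken from three separate experiments.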

Values after ≈ are worked out from the molar mass of the structure shown.

In the case of `CC(=O)O[C@H]1C(=O)[C@@]2(C)C([C@H](OC(=O)C3CCCCC3)[C@]3(O)C[C@H](OC(=O)[C@H](O)C(NC(=O)c4ccccc4)c4ccccc4)C(C)=C1C3(C)C)[C@]1(OC(C)=O)CO[C@@H]1C[C@@H]2O` (stereo not given in full), the IC50 (in general, the concentration needed to halve the response being measured) in the assay on P388 [1] is 7.5 µg/mL (≈ 8.72 µM); in the assay on P388 [3], 0.45 µg/mL (≈ 0.523 µM). Moreover, in assay [2], the IC50 ratio stood at 1.7.

On to `CC(=O)O[C@@]12CO[C@@H]1C[C@H](O)[C@@]1(C)C(=O)[C@H](O)C3=C(C)[C@@H](OC(=O)[C@H](O)C(NC(=O)OC(C)(C)C)C4CCCCC4)C[C@@](O)([C@@H](OC(=O)c4ccccc4)C12)C3(C)C` (stereo not given in full), for which the IC50 with P388 [1] was found to be 3.1 µg/mL (≈ 3.81 µM); with P388 [3], 0.063 µg/mL (≈ 0.0774 µM). Also, in assay [2], the IC50 ratio turned out to be 0.72.

`CC(=O)O[C@@]12CO[C@@H]1C[C@H](O)[C@@]1(C)C(=O)[C@H](O)C3=C(C)[C@@H](OC(=O)[C@H](O)[C@@H](NC(=O)OC(C)(C)C)c4ccccc4)C[C@@](O)([C@@H](OC(=O)c4ccccc4)[C@H]21)C3(C)C.O.O.O` [DOCETAXEL]: the IC50 in the assay with P388 [1] is 1.5 µg/mL; with P388 [3], 0.008 µg/mL. Besides, the IC50 ratio in assay [2] was determined as 0.7.

Turning to `CC(=O)O[C@@]12CO[C@@H]1C[C@H](O)[C@@]1(C)C(=O)[C@H](O)C3=C(C)[C@@H](OC(=O)[C@H](O)C(NC(=O)OC(C)(C)C)c4ccccc4)C[C@@](O)([C@@H](OC(=O)C4CCCCC4)C12)C3(C)C` (stereo not given in full), the IC50 with P388 [1] came to 6.3 µg/mL (≈ 7.74 µM); with P388 [3], 0.09 µg/mL (≈ 0.111 µM). Further, in assay [2], the IC50 ratio worked out at 0.85.

For the compound `CC(=O)O[C@@]12CO[C@@H]1C[C@H](O)[C@@]1(C)C(=O)[C@H](O)C3=C(C)[C@@H](OC(=O)[C@H](O)C(NC(=O)OC(C)(C)C)C4CCCCC4)C[C@@](O)([C@@H](OC(=O)C4CCCCC4)C12)C3(C)C` (stereo not given in full), the IC50 with P388 [1] turned out to be 3.6 µg/mL (≈ 4.39 µM); in the assay on P388 [3], 0.076 µg/mL (≈ 0.0927 µM). In addition, the IC50 ratio in assay [2] was determined as 2.
